Reference: ChEMBL document CHEMBL2202986, “Guaianolide sesquiterpene lactones, a source to discover agents that selectively inhibit acute myelogenous leukemia stem and progenitor cells” (J Med Chem, 2012)
pIC50: −log10 of the molar value. One block for each compound: values may come before it. The source made the active and inactive calls.

Key:
[1] = Cytotoxicity against human leukemia stem/progenitor cells assessed as viable CD34+ cells at 10 uM after 18 hrs by annexin-V labeling-based flow cytometry; format: functional, CD34+ cell
HL-60 = test: Cytotoxicity against human HL60 cells after 18 hrs by annexin-V labeling-based flow cytometry; format: functional, cell-based; conditions: HL-60, 18 h
[2] = Cytotoxicity against human leukemia cells assessed as cell viability at 10 uM after 18 hrs by annexin-V labeling-based flow cytometry
[3] = Cytotoxicity against human leukemia stem/progenitor cells assessed as viable CD34+ cells at 5 uM after 18 hrs by annexin-V labeling-based flow cytometry; format: functional, CD34+ cell
In short: (§1)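 Primary leukemia cells from AML patient blood were treated for 18 h in serum-free IMDM, then stained with CD34-APC and CD38-PECy7 for 30 min. After washing in cold PBS, cells were labelled with Annexin-V–FITC/PI for 15 min at room temperature and read by flow cytometry. Viability of total and CD34⁺ cells was normalized to untreated controls (mean, SD).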

[4] = Cytotoxicity against human HL60/A cells after 18 hrs by annexin-V labeling-based flow cytometry; format: functional, cell-based
[5] = Cytotoxicity against human leukemia stem/progenitor cells assessed as cell viability at 5 uM after 18 hrs by annexin-V labeling-based flow cytometry; format: functional; conditions: in the assay text read “leukemia cells” for “leukemia stem/progenitor cells”, read-out: Activity; in short: as §1
[6] = Cytotoxicity against human CD34+ hematopioetic stem cells at 5 uM by immunostaining method; format: cell-based
In short: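 Mononuclear cells were Ficoll-isolated from umbilical cord blood of a normal donor, cryopreserved, then rested in serum-free IMDM for 1 h. Cells were treated for 18 h in IMDM, stained with CD34-APC for 30 min, and labelled with Annexin-V–FITC/PI for 15 min at room temperature. Read by flow cytometry, normalized to vehicle, done in triplicate.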

[7] = Induction of apoptosis in CD34+ leukemia stem/progenitor cells assessed as early apoptotic cells at 10 uM using annexin V/propidium iodide by flow cytometry; format: functional, Homo sapiens
In short: (§2)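 Primary AML patient cells were exposed to 10 μM compound for 18 h in IMDM, then stained with CD34-APC/CD38-PECy7. Annexin-V–FITC/PI was added and incubated for 15 min at room temperature before flow cytometry. Quadrants were defined as Q1 necrotic, Q2 late apoptotic, Q3 early apoptotic and Q4 viable.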

Homo sapiens = test: Antitumor activity against human leukemia stem/progenitor cells xenografted in NOD/SCID mouse assessed as reduction of CD45+CD33+ cells in spleen compound pretreated for 18 hrs before grafting process measured after 8 weeks; format: functional, tissue-based
In short: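 Fresh primary AML patient cells were exposed for 18 h to saline or compound. Equal numbers of surviving cells were then injected iv into NOD/SCID mice. After 8 weeks the mice were sacrificed, and the spleen CD33⁺CD45⁺ human cells were quantified by flow cytometry, with each animal analysed individually.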

[8] = Reduction in colony forming units of leukemia stem/progenitor cells at 5 uM after 15 to 20 days; format: functional, Homo sapiens
In short: (§3)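 Mononuclear cells from AML patient […] were exposed to drug for 18 h in serum-free IMDM, then plated in triplicate in M3434 methylcellulose. Total colonies (CFC-Mix, CFC-GM, CFC-G, CFC-M, BFU-E) were scored by morphology after 15−20 days.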

[9] = Induction of apoptosis in CD34+ leukemia stem/progenitor cells assessed as viable cells at 10 uM using annexin V/propidium iodide by flow cytometry; format: functional; conditions: Homo sapiens; read-out: Activity; in short: as §2
[10] = Cytotoxicity against human leukemia stem/progenitor cells assessed as viable CD34+CD38- cells at 10 uM after 18 hrs by annexin-V labeling-based flow cytometry relative to control; format: functional
[11] = Induction of apoptosis in CD34+ leukemia stem/progenitor cells assessed as late apoptotic cells at 10 uM using annexin V/propidium iodide by flow cytometry; format: functional, Homo sapiens; in short: as §2
[12] = Reduction in colony forming units of leukemia stem/progenitor cells at 10 uM after 15 to 20 days; format: functional, Homo sapiens; in short: as §3
[13] = Cytotoxicity against human leukemia stem/progenitor cells assessed as viable CD34+ cells at 10 uM after 18 hrs by annexin-V labeling-based flow cytometry relative to control; format: functional, CD34+ cell
[14] = Induction of apoptosis in CD34+ leukemia stem/progenitor cells assessed as necrotic cells at 10 uM using annexin V/propidium iodide by flow cytometry; format: functional, Homo sapiens; in short: as §2
[15] = Mean retention time (0 to infinity) in mouse at 150 mg/kg, po; format: ADME, organism-based; design: dose 150 mg/kg, route oral; conditions: in vivo
In short: (§4)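 Male Kunming mice (20 2 g), fasted 12 h before dosing with water available, given DMAMCL as an aqueous solution po (n = 5). Blood was drawn from the orbital veins at set times. Plasma DMAMCL and MCL were followed, and parameters came from noncompartmental analysis.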

[16] = AUC (0 to t) in mouse at 150 mg/kg, po; format: ADME, organism-based; design: dose 150 mg/kg, route oral; conditions: plasma; in short: as §4
Mus musculus = test: Volume of distribution in mouse at 150 mg/kg, po; format: ADME, organism-based; design: dose 150 mg/kg, route oral; conditions: in vivo
In short: (§5)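 Male Kunming mice (20 2 g) were fasted 12 h with water available. An aqueous solution was dosed po (150 mg/kg) or iv (100 mg/kg), n = 5 per route. Blood was drawn from the orbital veins at set times to measure DMAMCL and released MCL. Parameters come from a noncompartmental model and are given as mean with SD.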

[17] = Mean retention time (0 to infinity) in mouse at 100 mg/kg, iv; format: ADME, organism-based; design: dose 100 mg/kg, route intravenous; conditions: in vivo
In short: (§6)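 Male Kunming mice (20 2 g), fasted 12 h before dosing with water available, given DMAMCL as an aqueous solution iv (n = 5). Blood was drawn from the orbital veins at set times. DMAMCL and MCL in plasma were measured, and parameters were derived by a noncompartmental model.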

[18] = Total clearance in mouse at 150 mg/kg, po; format: ADME, organism-based; design: dose 150 mg/kg, route oral; conditions: in vivo; in short: as §4
[19] = Mean retention time (0 to t) in mouse at 150 mg/kg, po; format: ADME, organism-based; design: dose 150 mg/kg, route oral; conditions: in vivo; in short: as §4
[20] = Tmax in mouse at 150 mg/kg, po; format: ADME, organism-based; design: dose 150 mg/kg, route oral; conditions: in vivo; in short: as §4
[21] = Volume of distribution in mouse at 100 mg/kg, iv; format: ADME, organism-based; design: dose 100 mg/kg, route intravenous; conditions: in vivo; in short: as §5
[22] = Total clearance in mouse at 100 mg/kg, iv; format: ADME, organism-based; design: dose 100 mg/kg, route intravenous; conditions: in vivo; in short: as §6
[23] = Half life in mouse at 100 mg/kg, iv; format: ADME, organism-based; design: dose 100 mg/kg, route intravenous; conditions: in vivo; in short: as §6
[24] = Cmax in mouse at 150 mg/kg, po; format: ADME, organism-based; design: dose 150 mg/kg, route oral; conditions: in vivo; in short: as §4
[25] = Mean retention time (0 to t) in mouse at 100 mg/kg, iv; format: ADME, organism-based; design: dose 100 mg/kg, route intravenous; conditions: in vivo; in short: as §6
[26] = AUC (0 to infinity) in mouse at 100 mg/kg, iv; format: ADME, organism-based; design: time infinity, dose 100 mg/kg, route intravenous; conditions: plasma; in short: as §6
[27] = Cmax in mouse at 100 mg/kg, iv; format: ADME, organism-based; design: dose 100 mg/kg, route intravenous; conditions: in vivo; in short: as §6
[28] = Half life in mouse at 150 mg/kg, po; format: ADME, organism-based; design: dose 150 mg/kg, route oral; conditions: in vivo; in short: as §4
[29] = AUC (0 to t) in mouse at 100 mg/kg, iv; format: ADME, organism-based; design: dose 100 mg/kg, route intravenous; conditions: plasma; in short: as §6
[30] = AUC (0 to infinity) in mouse at 150 mg/kg, po; format: ADME, organism-based; design: dose 150 mg/kg, route oral, time infinity; conditions: plasma; in short: as §4

SMILES: C=C1C(=O)O[C@@H]2[C@@H]3[C@@H](CC[C@@]3(C)O)C(=C)CC[C@@H]12
Activity [1]: 22.6%
pIC50 (HL-60): 5.03
viability at 10 µM [2]: 30.6%
Activity [3]: 53.7%
pIC50 [4]: 5.00
viability at 5 µM [5]: 61.6%

SMILES: C=C1C(=O)O[C@@H]2[C@@H]3[C@@H](CC[C@@]3(C)O)[C@](C)(O)CC[C@@H]12
Activity [1]: 84.8%
pIC50 (HL-60): 4.66
viability at 10 µM [2]: 89.9%
Activity [3]: 84.9%
pIC50 [4]: 4.75
viability at 5 µM [5]: 88.5%

SMILES: C=C1C(=O)O[C@@H]2C3O[C@]3(C)CC/C=C(\C)CC[C@@H]12 (some centres not stated)
Activity [6]: Non-toxic
Activity [7]: 60.3%
Activity (Homo sapiens): Active
Activity [1]: 4.7%
CFU [8]: 2
viability at 10 µM [9]: 1.73%
pIC50 (HL-60): 5.43
fold change (FC) [10]: 2.6
viability at 10 µM [2]: 8.3%
Activity [11]: 27.8%
CFU [12]: 0
Activity [3]: 13.2%
pIC50 [4]: 5.39
fold change (FC) [13]: 3.8
viability at 5 µM [5]: 18%
Activity [14]: 0.046%

SMILES: C=C1CC[C@@H]2[C@](C)(CO)[C@H](O)CC[C@@]2(C)[C@@H]1C/C=C1/C(=O)OC[C@H]1O [ANDROGRAPHOLIDE]
pIC50 (HL-60): 4.57
pIC50 [4]: 4.63

SMILES: C=C1C(=O)O[C@@H]2[C@H]3C(C)=CC[C@@]34O[C@@]4(C)CC[C@@H]12 [ARGLABIN]
Activity [1]: 10.7%
fold change (FC) [10]: 1.9
viability at 10 µM [2]: 20%
fold change (FC) [13]: 1.8

SMILES: C[C@@H]1CC[C@H]2[C@@H](C)C(=O)O[C@@H]3O[C@@]4(C)CC[C@@H]1[C@]32OO4 [ARTEMISININ]
pIC50 (HL-60): < 4.30
pIC50 [4]: < 4.30

SMILES: C=C1C(=O)O[C@@H]2/C=C(\C)CC/C=C(\C)CC[C@@H]12 [COSTUNOLIDE]
Activity [1]: 7.5%
pIC50 (HL-60): 5.11
viability at 10 µM [2]: 13.4%
Activity [3]: 18.8%
pIC50 [4]: 5.24
viability at 5 µM [5]: 25.8%

SMILES: C=C1CC[C@H]2C(=C)CC[C@H]3C(=C)C(=O)O[C@@H]3[C@@H]12 [DEHYDROCOSTUSLACTONE]
Activity [1]: 3.8%
pIC50 (HL-60): 5.28
viability at 10 µM [2]: 6.4%
Activity [3]: 2.9%
pIC50 [4]: 5.43
viability at 5 µM [5]: 6.1%

SMILES: C=C1CC(=O)OC1=O [ITACONIC ANHYDRIDE]
pIC50 (HL-60): < 4.30
pIC50 [4]: < 4.30

MRT inf [15]: 8.28 h
AUC(0-t) [16]: 6630 ng·h/mL
Vd (Mus musculus): 265.27 L/kg
MRT inf [17]: 6.34 h
CL/F [18]: 376 mL/min/kg
MRT last [19]: 7.59 h
Tmax [20]: 0.36 h
Vd [21]: 533 L/kg
clearance [22]: 288 mL/min/kg
half-life [23]: 12.7 h
Cmax [24]: 2610 ng/mL
MRT last [25]: 1.49 h
AUC(0-inf) [26]: 5850 ng·h/mL
Cmax [27]: 10700 ng/mL
half-life [28]: 7.92 h
AUC(0-t) [29]: 5490 ng·h/mL
AUC(0-inf) [30]: 6720 ng·h/mL
SMILES: C=C1C(=O)O[C@H]2[C@H]1CCC(C)=C1CC[C@@](C)(O)[C@@H]12 [MICHELIOLIDE]
Activity [6]: Non-toxic
Activity [7]: 24.2%
Activity (Homo sapiens): Active
Activity [1]: 2.3%
CFU [8]: 4.5
viability at 10 µM [9]: 1.42%
pIC50 (HL-60): 5.26
fold change (FC) [10]: 5.3
viability at 10 µM [2]: 8.4%
Activity [11]: 69.4%
CFU [12]: 0
Activity [3]: 4.2%
pIC50 [4]: 5.21
fold change (FC) [13]: 3.2
viability at 5 µM [5]: 11.7%
Activity [14]: 0.127%

SMILES: CCCCC/C=C/C=C/C(=O)N1CCCC1 [SARMENTINE]
pIC50 (HL-60): < 4.30
pIC50 [4]: < 4.30

SMILES: C=C1CCOC1=O [TULIPALINE A]
pIC50 (HL-60): 4.46
pIC50 [4]: 4.54
